Measured values: ChEMBL document CHEMBL1275451, “In vitro susceptibilities of invasive isolates of Candida species: rapid increase in rates of fluconazole susceptible-dose dependent Candida glabrata isolates” (2008)
In brackets after ≈: the same amount, converted by molar mass.

Assays:
Format in all cases: functional
Candida tropicalis [1] = assay: Antifungal activity against Candida tropicalis after 48 hrs by CLSI method
Method in brief: (§1)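 Broth microdilution MICs were run on invasive clinical Candida isolates under CLSI M27-A2, with incubation at 35°C for 48 h before reading. Control strains were C. parapsilosis ATCC 22019 and C. krusei ATCC 6258. MICs were interpreted under the same guideline to place isolates as susceptible, susceptible-dose dependent or resistant, reported as percentage of isolates per category, with MIC range, MIC50 and MIC90.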

Candida albicans [2] = assay: Antifungal activity against Candida albicans after 48 hrs by CLSI method
Nakaseomyces glabratus [3] = assay: Antifungal activity against Candida glabrata after 48 hrs by CLSI method
Candida parapsilosis [4] = assay: Antifungal activity against Candida parapsilosis after 48 hrs by CLSI method; conditions: Lodderomyces parapsilosis; method in brief: as §1
[5] = system: Meyerozyma guilliermondii; assay: Antifungal activity against Candida guilliermondii after 48 hrs by CLSI method
Pichia kudriavzevii [6] = assay: Antifungal activity against Candida krusei after 48 hrs by CLSI method
Method in brief: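 Broth microdilution MICs were run on invasive clinical Candida isolates under CLSI M27-A2, with incubation at 35°C for 48 h before reading. MICs were interpreted under the same guideline to place isolates as susceptible, susceptible-dose dependent or resistant, reported as percentage of isolates per category, with MIC range, MIC50 and MIC90.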

Clavispora lusitaniae [7] = assay: Antifungal activity against Candida lusitaniae after 48 hrs by CLSI method
Candida albicans [8] = assay: Antifungal activity against Candida albicans assessed as susceptible isolates after 48 hrs by CLSI method; method in brief: as §1
Nakaseomyces glabratus [9] = assay: Antifungal activity against Candida glabrata assessed as susceptible isolates after 48 hrs by CLSI method; method in brief: as §1
Candida tropicalis [10] = assay: Antifungal activity against Candida tropicalis assessed as susceptible isolates after 48 hrs by CLSI method; method in brief: as §1
Candida parapsilosis [11] = assay: Antifungal activity against Candida parapsilosis assessed as susceptible isolates after 48 hrs by CLSI method; method in brief: as §1
[12] = system: Meyerozyma guilliermondii; assay: Antifungal activity against Candida guilliermondii assessed as susceptible isolates after 48 hrs by CLSI method; method in brief: as §1
Pichia kudriavzevii [13] = assay: Antifungal activity against Candida krusei assessed as susceptible isolates after 48 hrs by CLSI method; method in brief: as §1
Clavispora lusitaniae [14] = assay: Antifungal activity against Candida lusitaniae assessed as susceptible isolates after 48 hrs by CLSI method; method in brief: as §1
Candida albicans [15] = assay: Antifungal activity against Candida albicans assessed as resistant isolates after 48 hrs by CLSI method; method in brief: as §1
Nakaseomyces glabratus [16] = assay: Antifungal activity against Candida glabrata assessed as resistant isolates after 48 hrs by CLSI method; method in brief: as §1
Candida tropicalis [17] = assay: Antifungal activity against Candida tropicalis assessed as resistant isolates after 48 hrs by CLSI method; method in brief: as §1
Candida parapsilosis [18] = assay: Antifungal activity against Candida parapsilosis assessed as resistant isolates after 48 hrs by CLSI method; method in brief: as §1
[19] = system: Meyerozyma guilliermondii; assay: Antifungal activity against Candida guilliermondii assessed as resistant isolates after 48 hrs by CLSI method; method in brief: as §1
Pichia kudriavzevii [20] = assay: Antifungal activity against Candida krusei assessed as resistant isolates after 48 hrs by CLSI method; method in brief: as §1
Clavispora lusitaniae [21] = assay: Antifungal activity against Candida lusitaniae assessed as resistant isolates after 48 hrs by CLSI method; method in brief: as §1
Candida albicans [22] = assay: Antifungal activity against Candida albicans assessed as susceptible dose-dependent isolates after 48 hrs by CLSI method; method in brief: as §1
Nakaseomyces glabratus [23] = assay: Antifungal activity against Candida glabrata assessed as susceptible dose-dependent isolates after 48 hrs by CLSI method; method in brief: as §1
Candida tropicalis [24] = assay: Antifungal activity against Candida tropicalis assessed as susceptible dose-dependent isolates after 48 hrs by CLSI method; method in brief: as §1
Candida parapsilosis [25] = assay: Antifungal activity against Candida parapsilosis assessed as susceptible dose-dependent isolates after 48 hrs by CLSI method; method in brief: as §1
[26] = system: Meyerozyma guilliermondii; assay: Antifungal activity against Candida guilliermondii assessed as susceptible dose-dependent isolates after 48 hrs by CLSI method; method in brief: as §1
Pichia kudriavzevii [27] = assay: Antifungal activity against Candida krusei assessed as susceptible dose-dependent isolates after 48 hrs by CLSI method; method in brief: as §1
Clavispora lusitaniae [28] = assay: Antifungal activity against Candida lusitaniae assessed as susceptible dose-dependent isolates after 48 hrs by CLSI method; method in brief: as §1

SMILES | MIC50 (Candida tropicalis [1]) [µg/mL] | MIC90 (Candida tropicalis [1]) [µg/mL] | MIC (Candida albicans [2]) [µg/mL] | MIC50 (Candida albicans [2]) [µg/mL] | MIC90 (Candida albicans [2]) [µg/mL] | MIC50 (Nakaseomyces glabratus [3]) [µg/mL] | MIC90 (Nakaseomyces glabratus [3]) [µg/mL] | MIC50 (Candida parapsilosis [4]) [µg/mL] | MIC90 (Candida parapsilosis [4]) [µg/mL] | MIC50 (Pichia kudriavzevii [6]) [µg/mL] | MIC90 (Pichia kudriavzevii [6]) [µg/mL] | MIC50 (Clavispora lusitaniae [7]) [µg/mL] | MIC90 (Clavispora lusitaniae [7]) [µg/mL] | Activity (Candida albicans [8]) [%] | Activity (Nakaseomyces glabratus [9]) [%] | Activity (Candida tropicalis [10]) [%] | Activity (Candida parapsilosis [11]) [%] | Activity [12] [%] | Activity (Pichia kudriavzevii [13]) [%] | Activity (Clavispora lusitaniae [14]) [%] | also measured
C[C@@H](c1ncncc1F)[C@](O)(Cn1cncn1)c1ccc(F)cc1F [VORICONAZOLE] | 0.12 (≈ 0.344 µM) | 0.12 (≈ 0.344 µM) | 0.015 (≈ 0.0429 µM) | 0.015 (≈ 0.0429 µM) | 0.03 (≈ 0.0859 µM) | 0.5 (≈ 1.43 µM) | 1 (≈ 2.86 µM) | 0.03 (≈ 0.0859 µM) | 0.06 (≈ 0.172 µM) | 0.5 (≈ 1.43 µM) | 0.5 (≈ 1.43 µM) | 0.015 (≈ 0.0429 µM) | 0.015 (≈ 0.0429 µM) | 100 | 94 | 100 | 100 | 97 | 95 | 100 | MIC50 [5]: 0.06 µg/mL (≈ 0.172 µM); MIC90 [5]: 0.12 µg/mL (≈ 0.344 µM); MIC (Clavispora lusitaniae [7]): 0.015 µg/mL (≈ 0.0429 µM); Activity (Candida albicans [15]): 0%; Activity (Nakaseomyces glabratus [16]): 4%; Activity (Candida tropicalis [17]): 0%; Activity (Candida parapsilosis [18]): 0%; Activity [19]: 0%; Activity (Pichia kudriavzevii [20]): 3%; Activity (Clavispora lusitaniae [21]): 0%; Activity (Candida albicans [22]): 0%; Activity (Nakaseomyces glabratus [23]): 2%; Activity (Candida tropicalis [24]): 0%; Activity (Candida parapsilosis [25]): 0%; Activity [26]: 3%; Activity (Pichia kudriavzevii [27]): 3%; Activity (Clavispora lusitaniae [28]): 0%
OC(Cn1cncn1)(Cn1cncn1)c1ccc(F)cc1F [FLUCONAZOLE] | 1 (≈ 3.27 µM) | 2 (≈ 6.53 µM) | 0.12 (≈ 0.392 µM) | 0.12 (≈ 0.392 µM) | 0.25 (≈ 0.816 µM) | 16 (≈ 52.2 µM) | 32 (≈ 104 µM) | 1 (≈ 3.27 µM) | 2 (≈ 6.53 µM) | 32 (≈ 104 µM) | 64 (≈ 209 µM) | 0.25 (≈ 0.816 µM) | 0.5 (≈ 1.63 µM) | 100 | 22 | 100 | 98 | 88 | 0 | 100 | Activity (Candida albicans [15]): 0%; Activity (Nakaseomyces glabratus [16]): 6%; Activity (Candida tropicalis [17]): 0%; Activity (Candida parapsilosis [18]): 0%; Activity [19]: 3%; Activity (Pichia kudriavzevii [20]): 38%; Activity (Clavispora lusitaniae [21]): 0%; Activity (Candida albicans [22]): 0%; Activity (Nakaseomyces glabratus [23]): 73%; Activity (Candida tropicalis [24]): 0%; Activity (Candida parapsilosis [25]): 2%; Activity [26]: 9%; Activity (Pichia kudriavzevii [27]): 63%; Activity (Clavispora lusitaniae [28]): 0%
